Compounds with a hit are over-represented: about 2.2% of the library has one in this group of screens.
PvdQ inh: P. aeruginosa PvdQ acylase inhibitors, primary screen, biochemical, fluorescence, plate reader and imaging, single point; inhibition, % at 10 µM; PvdQ acylase [Pseudomonas aeruginosa LESB58]; 0.063% of 340,000 active; purified PvdQ acylase; in the data active means inhibition above about 30%, passing the limit was not always enough;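 further: 0% = vehicle neutral wells and 100% = reference inhibitor wells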
PHOSPHO1 inh: PubChem AID 1565; 1.1% of 290,000 active; inhibition, % at 13.3 µM; recombinant PHOSPHO1, absorbance phosphatase assay; Phosphoethanolamine/phosphocholine phosphatase (Homo sapiens), Q8TCT1; in the data active means inhibition above about 60%
Target sequence (Q8TCT1 whole entry, looked up): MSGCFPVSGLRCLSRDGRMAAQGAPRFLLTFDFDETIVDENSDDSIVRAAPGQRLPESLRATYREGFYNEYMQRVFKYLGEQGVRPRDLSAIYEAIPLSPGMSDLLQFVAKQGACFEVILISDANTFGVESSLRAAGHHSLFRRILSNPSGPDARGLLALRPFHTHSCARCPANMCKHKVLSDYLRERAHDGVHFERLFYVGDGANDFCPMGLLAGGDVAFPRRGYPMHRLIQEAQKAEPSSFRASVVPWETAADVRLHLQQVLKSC
CR mimetic SO: reduction of superoxide in aged yeast, primary screen, HTS; superoxide response (% of plate mean), % at 10 µM; S. cerevisiae aged cells, superoxide DHE fluorescence; active compounds read low; 0.18% of 330,000 active;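 active means superoxide response under a set limit, about three screen SD below normal, cut at about 65% in these data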;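 further: yeast aged for seven days with compound at 30 °C before DHE staining; 100% = average MFI of all compound-treated wells on the plate with controls excluded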
IMP-1 inhibitor: IMP-1 metallo-beta-lactamase inhibitors, primary screen, biochemical, epi-absorbance readout, Pseudomonas aeruginosa enzyme | purified IMP-1, nitrocefin hydrolysis, epi-absorbance fluorescence | 0.45% of 290,000 active | inhibition, % at 5.6 µM | AID 1556, 2009;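 active means inhibition above the mean plus 3 SD of all compounds in the same screening run, cut at about 4.5% in these data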;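 further: 0% = IMP-1 with DMSO and 100% = DMSO wells lacking enzyme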
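System: Purified recombinant IMP-1 metallo-beta-lactamase enzyme | Measured by: Fluorescence quenching readout, ex 480/em 530 nm | Replication: Singlicate | Incubation: 15 min preincubation plus 25 min reaction at 25 °C | Evaluation: Percent inhibition from optical density relative to buffer-blank wells | Benchmarks: DMSO with and without IMP-1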
VIM-2 inh: VIM-2 metallo-beta-lactamase inhibitors, primary screen, biochemical, epi-absorbance readout, Pseudomonas aeruginosa enzyme. purified VIM-2, nitrocefin hydrolysis, epi-absorbance fluorescence. inhibition, % at 5.6 µM. 0.89% of 290,000 active;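 active means inhibition above the mean of all tested compounds plus 3 SD, cutoff set per screening run, cut at about 7.5% in these data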;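 further: red hydrolysis product quenches plate fluorescence so inhibitors raise well fluorescence; 0% = enzyme with DMSO and 100% = DMSO without enzyme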
* marks the source's active call; other numbers are inactive results; x = not tested or not shown.

SMILES | PvdQ inh | PHOSPHO1 inh | CR mimetic SO | IMP-1 inhibitor | VIM-2 inh
Cc1ccc(C2C(C(=O)c3cccs3)=C(O)C(=O)N2c2nnc(C)s2)cc1 (stereo not drawn) | 18.0 | 30.3 | 99.9 | 19.7* | 19.5*
O=C(CSc1nccn1-c1ccc(Cl)cc1)Nc1ccc2c(c1)OCO2 | -12.5 | 88.9* | 124.3 | -1.9 | -4.5
Nn1c(SC/C=C/c2ccccc2)nnc1-c1ccccn1 | -16.2 | 83.6* | 105.0 | -1.8 | -2.5
CCOC(=O)C(CC)n1cnc2c(nnn2-c2ccc(C)cc2)c1=O (stereo not drawn) | 7.6 | 21.0 | 99.9 | -1.3 | -0.1
CC1(C)Cc2c(cnn2-c2ccc(F)cc2)C(NC(=O)c2cnccn2)C1 (stereo not drawn) | -4.9 | -41.4 | 101.8 | -0.9 | -2.0
CC(C)c1ccc([N+](=O)[O-])cc1S(=O)(=O)N1CCN(C)CC1 | -6.3 | 13.8 | 105.8 | -2.5 | -0.9
CN(CC(=O)NCc1ccccc1)Cc1cccc(F)c1 | -8.9 | 37.5 | 111.3 | 5.6* | -2.2
CCn1c(-c2cc(-c3ccc(C)cc3)nc3ccccc23)n[nH]c1=S | -10.9 | -67.6 | 92.6 | -3.2 | -5.2
Cc1ccc(C(=O)NNC(=S)Nc2cccc3ccccc23)s1 | -19.5 | 86.0* | 97.0 | -3.8 | -4.6
COc1ccc(-c2onc3ccc(Br)cc23)cc1 | 34.3* | -2.2 | 105.0 | -4.0 | -3.8
Cc1cc(Cl)ccc1NC(=O)CSc1n[nH]c(N)n1 | -4.6 | x | 88.7 | x | x
Cc1cnc(NC(=O)c2ccc3c(c2)C(=O)N(Cc2cccnc2)C3=O)s1 | -15.5 | 62.8* | 93.4 | -4.1 | -4.4
COc1ccc(C2NC(=O)N(CCCC(=O)O)C(C)=C2C(=O)OCc2ccccc2)cc1 (stereo not drawn) | x | x | 99.4 | x | x
COc1ccc(CC(=O)NNC(=S)Nc2ccc(Br)cc2)cc1 | -13.9 | 97.6* | 117.9 | -4.1 | -2.9
CN(C(=O)c1ccccc1Cl)c1ccccc1C(=O)NCc1ccccc1 | -7.7 | 61.0* | x | -3.7 | -2.0
CCc1ccc(/C=C2\Oc3c(ccc(O)c3CN3CCN(C)CC3)C2=O)cc1 | -3.3 | -0.3 | 88.8 | -1.5 | 2.3
CC(C)C1Cc2c(C#N)c(N)n(C)c(=S)c2CO1 (stereo not drawn) | 1.3 | 68.5* | 95.9 | -1.5 | -0.7
O=C(CSc1nnc(Nc2ccccc2F)s1)NCc1ccco1 | 7.3 | 87.0* | x | -3.6 | -3.3
Cc1ccc(CNC(=O)CN(c2ccc(C)cc2)S(=O)(=O)c2c(C)nn(C)c2C)cc1 | -13.3 | 15.4 | 100.8 | -2.4 | -2.3
Cc1cc(C)nc(N(C#N)Cc2cccc([N+](=O)[O-])c2)n1 | 36.4* | 33.9 | 107.2 | -0.3 | 1.7
Nc1nc(-c2cccs2)c(CC(=O)O)s1 | 2.5 | 40.3 | 109.1 | -2.1 | -1.7
O=C(CSc1nccn1-c1ccccc1)NCc1ccc(F)cc1 | -14.9 | -18.8 | 92.9 | -1.9 | -0.6
O=C(N/N=C/c1sc(=O)n(Cc2ccc(Br)cc2)c1Cl)c1ccco1 | 6.0 | 6.8 | 114.2 | 23.9* | 1.6
O=C(NCc1cccnc1)C1c2ccccc2C(=O)N1Cc1ccco1 (stereo not drawn) | -0.6 | 31.1 | 87.4 | 4.6* | -0.3
COc1ccc(-c2cn3cc(C)ccc3n2)cc1OC | -19.3 | -3.3 | 96.4 | -6.3 | -3.9
SMILES | PvdQ inh | PHOSPHO1 inh | CR mimetic SO | IMP-1 inhibitor | VIM-2 inh
O=C(CSc1nncn1-c1ccccc1F)NC1CC1 | -0.6 | x | 72.5 | x | x
CCOc1ccc(C(=O)Nc2ccc(N3CCN(C(=O)c4ccco4)CC3)cc2)cc1Br | 3.5 | x | x | x | x
C=CCN(c1ccccc1)S(=O)(=O)c1cccc(C(=O)Nc2ccc(N3CCOCC3)cc2)c1 | -9.4 | x | x | x | x
Cc1ccc(/C=C2\Oc3c(ccc(O)c3CN3CCN(C)CC3)C2=O)cc1 | -8.1 | -4.6 | 106.8 | 0.9 | 9.5*
O=C(NCC1CCCO1)c1cccc(S(=O)(=O)N2CCCCC2)c1 (stereo not drawn) | -4.9 | x | x | x | x
CCCc1c(CC)c(=N)c2ccccc2n1C | 6.9 | 41.2 | 108.0 | 8.8* | -4.3
S=c1[nH]nc(-c2ccco2)n1/N=C/C(Cl)=C/c1ccccc1 | 2.4 | 21.0 | 95.9 | -3.3 | 8.1*
O=c1[nH]cnc2c1sc1nc(-c3ccccc3)c3c(c12)CCCC3 | -12.0 | 13.4 | 116.7 | -1.1 | -3.1
Cc1ccc(N(CC(N)=O)C2SC(=O)N(C)C2=O)cc1 (stereo not drawn) | -6.8 | -41.5 | 103.8 | -1.1 | -2.0
C1CSC2(N1)C1CC3CC2CC(C1)C31NCCS1 (stereo not drawn) | -9.1 | 61.1* | 103.0 | -3.0 | -2.6
CC(C)(C)NS(=O)(=O)c1cc(C(=O)Nc2sccc2C#N)ccc1Cl | -12.8 | -13.6 | 88.9 | -2.7 | -0.9
O=C(CCCOC(=O)c1ccc(O)cc1O)c1ccc(Br)cc1 | -6.6 | x | x | x | x
O=C(CSc1nnc(Nc2ccccc2)s1)NCc1ccco1 | -3.7 | 24.9 | 103.5 | 1.6 | -1.8
O=C1C(=O)N(CCCn2ccnc2)C(c2ccccn2)/C1=C(/O)c1ccccc1 (stereo not drawn) | x | -10.0 | x | x | x
CN(C)Cc1c(O)ccc2c3c(c(=O)oc12)CCCCC3 | -5.0 | 1.0 | 84.8 | -0.4 | -2.0
CCOC(=O)c1cc(=O)n2nc(-c3ccc(C)cc3)nc2s1 | 6.4 | 75.3* | 86.2 | -0.7 | -1.3
Cc1ccc(C(=O)c2c(C)oc3c2C(=O)C(=O)c2ccccc2-3)cc1 | -5.1 | -3.7 | 118.2 | -1.3 | -0.6
CC1Nc2ccccc2C(=O)N1NC(=O)c1ccc(Br)cc1 (stereo not drawn) | -12.6 | -12.6 | 95.0 | 1.7 | -2.1
Cc1cc(=O)oc2cc(NC(=O)C(C)Oc3ccc(F)cc3)ccc12 (stereo not drawn) | -9.3 | x | 99.5 | x | x
CC1(CNC(=O)C(=O)NCC2(C)CO2)CO1 (stereo not drawn) | -17.4 | x | x | x | x
CCOC(=O)c1c(CN(C)C)n(-c2ccc(C)cc2)c2cc(Br)c(O)cc12 | 1.3 | -6.2 | 108.8 | -2.9 | 8.4*
O=C(COc1ccccc1-c1ccccc1)NN=C1CCCC1 | -27.0 | 60.9* | 81.2 | -2.3 | -2.6
Cc1cccc(-n2c(-c3ccncc3)n[nH]c2=S)c1C | -3.5 | -20.5 | 103.2 | -3.1 | -1.4
COc1ccc(CN(C(=O)Cc2c[nH]c3ccccc23)C(C(=O)NC2CCCCC2)c2ccc(C)o2)cc1 (stereo not drawn) | 3.6 | 24.3 | 91.2 | 49.4* | -2.2
CCc1ccccc1N1CSC2=C(C#N)C(c3ccccc3F)CC(=O)N2C1 (stereo not drawn) | -9.7 | 61.0* | 98.7 | -2.8 | -0.1
CC1CN(C(=O)CCC(=O)N2CCN(c3cccc(C(F)(F)F)c3)CC2)c2ccccc2O1 (stereo not drawn) | 0.5 | 41.2 | 94.8 | 2.3 | -0.2
Cc1cc(Nc2ccc(C)c(C)c2)c2ccccc2n1 | -7.5 | 24.7 | 98.3 | -0.5 | 8.6*
COc1ccc(C(=O)c2c(C(F)(F)F)oc3c2C(=O)c2ccccc2C3=O)cc1 | -8.5 | 96.9* | 196.7 | -2.7 | 1.2
Cc1ccc2cc(C#N)c(NCCNC(=S)NCCCN(C)C)nc2c1C | -7.0 | 64.2* | 126.7 | -3.2 | 6.8

Assay outcomes as filed in PubChem.
